In brackets after ≈: the same amount, converted by molar mass.
Key:
Staphylococcus aureus = experiment: Antibacterial activity against Staphylococcus aureus ATCC 6538P after 18 hrs by serial dilution method; format: functional
In short: (§1)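 Agar dilution MIC. Compound stock diluted with water, then serially doubled in melted Mueller–Hinton agar to 64, 32, 16 and 8 µg/mL. Plates inoculated with 1-5 × 10^4 CFU and incubated 18 h at 37 °C. MIC is the lowest concentration giving no visible growth.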

[1] = system: Staphylococcus epidermidis; experiment: Antibacterial activity against Staphylococcus epidermidis ATCC 12228 after 18 hrs by serial dilution method; format: functional; conditions: ATCC 12228, 18 h; in short: as §1
Escherichia coli = experiment: Antibacterial activity against Escherichia coli ATCC 8739 after 18 hrs by serial dilution method; format: functional; conditions: ATCC 8739, 18 h; in short: as §1
Klebsiella pneumoniae = experiment: Antibacterial activity against Klebsiella pneumoniae ATCC 10031 after 18 hrs by serial dilution method; format: functional; conditions: ATCC 10031, 18 h; in short: as §1
Candida albicans = experiment: Antifungal activity against Candida albicans PTCC 5027 after 72 hrs by agar dilution method; format: functional
Saccharomyces cerevisiae = experiment: Antifungal activity against Saccharomyces cerevisiae PTCC 5177 after 72 hrs by agar dilution method; format: functional
Nannizzia gypsea = experiment: Antifungal activity against Microsporum gypseum PTCC 5070 after […] by agar dilution method; format: functional
In short: (§2)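 Agar dilution on Sabouraud dextrose agar. Compound stocks in DMSO. Inocula about 10^5 CFU/mL from log-phase broth cultures. Plates run in triplicate at 30 °C: about 24–48 h for yeasts, about 72 h for moulds, about 168 h for dermatophytes. MIC is the lowest concentration with no visible growth on the plate.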

Aspergillus niger = experiment: Antifungal activity against Aspergillus niger PTCC 5012 after 72 hrs by agar dilution method; format: functional; in short: as §2
Helicobacter pylori [2] = experiment: Antibacterial activity against metronidazole-sensitive Helicobacter pylori assessed as inhibition zone diameter at 8 ug/disk after 3-5 days by paper disk diffusion assay; format: functional
In short: (§3)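 Filter-paper disk diffusion (6 mm disks), with the compound applied in 40 µL methanol and dried. Disks placed on Mueller–Hinton agar with 7% defibrinated horse blood, inoculated with 48 h H. pylori clinical-isolate suspension at 2 McFarland (10^7-10^8 CFU/mL). Incubated 3–5 days at 37 °C microaerophilically (5% O2, 15% CO2, 80% N2). Mean inhibition-zone diameter (mm) from triplicates.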

Helicobacter pylori [3] = experiment: Antibacterial activity against metronidazole-sensitive Helicobacter pylori assessed as inhibition zone diameter at 16 ug/disk after 3-5 days by paper disk diffusion assay; format: functional
In short: (§4)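 Filter paper disks (6 mm) loaded with compound in 40 μL methanol, dried, placed on Mueller–Hinton agar with 7% defibrinated horse blood pre-inoculated with H. pylori suspension (2 McFarland, 10⁷-10⁸ CFU/mL; 48 h cultures checked for coccoid forms); incubated microaerophilically (5% O2, 15% CO2, 80% N2) at 37 °C for 3–5 days; mean inhibition zone diameter (mm) of triplicates.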

Helicobacter pylori [4] = experiment: Antibacterial activity against metronidazole-sensitive Helicobacter pylori assessed as inhibition zone diameter at 32 ug/disk after 3-5 days by paper disk diffusion assay; format: functional; in short: as §3
Helicobacter pylori [5] = experiment: Antibacterial activity against Helicobacter pylori isolate assessed as inhibition zone diameter at 0.5 ug/disk after 3-5 days by paper disk diffusion assay; format: functional; in short: as §3
Helicobacter pylori [6] = experiment: Antibacterial activity against Helicobacter pylori isolate assessed as inhibition zone diameter at 1 ug/disk after 3-5 days by paper disk diffusion assay; format: functional; in short: as §3
Helicobacter pylori [7] = experiment: Antibacterial activity against Helicobacter pylori isolate assessed as inhibition zone diameter at 2 ug/disk after 3-5 days by paper disk diffusion assay; format: functional; in short: as §3
Helicobacter pylori [8] = experiment: Antibacterial activity against Helicobacter pylori isolate assessed as inhibition zone diameter at 4 ug/disk after 3-5 days by paper disk diffusion assay; format: functional; in short: as §3
Helicobacter pylori [9] = experiment: Antibacterial activity against Helicobacter pylori isolate assessed as inhibition zone diameter at 8 ug/disk after 3-5 days by paper disk diffusion assay; format: functional; in short: as §3
Helicobacter pylori [10] = experiment: Antibacterial activity against Helicobacter pylori isolate assessed as inhibition zone diameter at 16 ug/disk after 3-5 days by paper disk diffusion assay; format: functional; in short: as §3
Helicobacter pylori [11] = experiment: Antibacterial activity against Helicobacter pylori isolate assessed as inhibition zone diameter at 32 ug/disk after 3-5 days by paper disk diffusion assay; format: functional; in short: as §3
[12] = Cytotoxicity against mouse NIH/3T3 cells after 72 hrs by MTT assay; format: cell-based; conditions: NIH3T3, 72 h
In short: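 NIH/3T3 mouse fibroblasts in exponential phase trypsinized and seeded at 5×10^4 cells/mL, then given serially diluted compound in triplicate and incubated 72 h. MTT (5 mg/mL solution) added for 1 h, formazan dissolved in DMSO, absorbance read at 492 nm. IC50 calculated from dose-response curves versus untreated controls, as mean ± SD of triplicates.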

Helicobacter pylori [13] = experiment: Antibacterial activity against metronidazole-resistant Helicobacter pylori assessed as inhibition zone diameter at 32 ug/disk after 3-5 days by paper disk diffusion assay; format: functional; in short: as §4
Helicobacter pylori [14] = experiment: Antibacterial activity against metronidazole-resistant Helicobacter pylori assessed as inhibition zone diameter at 8 ug/disk after 3-5 days by paper disk diffusion assay; format: functional; in short: as §4
Helicobacter pylori [15] = experiment: Antibacterial activity against metronidazole-resistant Helicobacter pylori assessed as inhibition zone diameter at 16 ug/disk after 3-5 days by paper disk diffusion assay; format: functional; in short: as §4

| SMILES | MIC (Staphylococcus aureus) [µg/mL] | MIC [1] [µg/mL] | MIC (Escherichia coli) [µg/mL] | MIC (Klebsiella pneumoniae) [µg/mL] | MIC (Candida albicans) [µg/mL] | MIC (Saccharomyces cerevisiae) [µg/mL] | MIC (Nannizzia gypsea) [µg/mL] | MIC (Aspergillus niger) [µg/mL] | Activity (Helicobacter pylori [2]) [mm] | Activity (Helicobacter pylori [3]) [mm] | Activity (Helicobacter pylori [4]) [mm] | Activity (Helicobacter pylori [5]) [mm] | Activity (Helicobacter pylori [6]) [mm] | Activity (Helicobacter pylori [7]) [mm] | Activity (Helicobacter pylori [8]) [mm] | Activity (Helicobacter pylori [9]) [mm] | Activity (Helicobacter pylori [10]) [mm] | Activity (Helicobacter pylori [11]) [mm] | IC50 [12] [µg/mL] | Activity (Helicobacter pylori [13]) [mm] | further results |
| --- | --- | --- | --- | --- | --- | --- | --- | --- | --- | --- | --- | --- | --- | --- | --- | --- | --- | --- | --- | --- | --- |
| CCSCCSc1nnc(-c2ccc([N+](=O)[O-])s2)s1 | > 32 | 32 (≈ 96 µM) | > 32 | > 32 | > 32 | > 32 | > 32 | > 32 | 50 | 50 | 50 | 16.8 | 22.9 | 28.9 | 37.1 | 44.4 | 47 | 47.2 | 4.5 (≈ 13.5 µM) | – | – |
| CCS(=O)(=O)CCSc1nnc(-c2cccc([N+](=O)[O-])c2)s1 | > 32 | 32 (≈ 89 µM) | > 32 | > 32 | > 32 | > 32 | > 32 | > 32 | 6 | 6 | 26 | – | – | – | – | – | – | – | – | 25 | – |
| CCS(=O)(=O)CCSc1nnc(-c2ccc([N+](=O)[O-])cc2)s1 | > 32 | 32 (≈ 89 µM) | > 32 | > 32 | > 32 | > 32 | > 32 | > 32 | 19 | 24 | 30 | – | – | – | – | – | – | – | – | 27 | – |
| CCS(=O)(=O)CCSc1nnc(-c2ncc([N+](=O)[O-])n2C)s1 | > 32 | 32 (≈ 88 µM) | > 32 | > 32 | > 32 | > 32 | > 32 | > 32 | 35 | 40 | 47 | 8.5 | 11.9 | 16.5 | 23.4 | 29.7 | 35.8 | 40.7 | 100 (≈ 275 µM) | – | Activity (Helicobacter pylori [14]): 36 mm |
| CCSCCSc1nnc(-c2cccc([N+](=O)[O-])c2)s1 | > 32 | 32 (≈ 97.7 µM) | > 32 | > 32 | > 32 | > 32 | > 32 | > 32 | 6 | 6 | 9 | – | – | – | – | – | – | – | – | – | – |
| CCSCCSc1nnc(-c2ccc([N+](=O)[O-])cc2)s1 | > 32 | 32 (≈ 97.7 µM) | > 32 | > 32 | > 32 | > 32 | > 32 | > 32 | 6 | 16 | 20 | – | – | – | – | – | – | – | – | – | – |
| CCSCCSc1nnc(-c2ncc([N+](=O)[O-])n2C)s1 | > 32 | 32 (≈ 96.5 µM) | > 32 | > 32 | > 32 | > 32 | > 32 | > 32 | 32 | 37 | 48 | 12.2 | 15 | 19.5 | 25.4 | 31.7 | 36.5 | 42.6 | 61.5 (≈ 186 µM) | 59 | Activity (Helicobacter pylori [14]): 35 mm; Activity (Helicobacter pylori [15]): 47 mm |
| CCS(=O)(=O)CCSc1nnc(-c2ccc([N+](=O)[O-])o2)s1 | > 32 | 32 (≈ 91.6 µM) | > 32 | > 32 | > 32 | > 32 | > 32 | > 32 | 37 | 43 | 46 | 6.6 | 12.6 | 18.3 | 23.5 | 29.1 | 33.1 | 36.5 | 4.2 (≈ 12 µM) | 41 | Activity (Helicobacter pylori [14]): 29 mm; Activity (Helicobacter pylori [15]): 34 mm |
| CCSCCSc1nnc(-c2ccc([N+](=O)[O-])o2)s1 | > 32 | 32 (≈ 101 µM) | > 32 | > 32 | > 32 | > 32 | > 32 | > 32 | 22 | 31 | 42 | 6 | 11.1 | 16.4 | 21.5 | 28.3 | 30.7 | 34.9 | 5 (≈ 15.8 µM) | 28 | Activity (Helicobacter pylori [14]): 16 mm; Activity (Helicobacter pylori [15]): 21 mm |
| CCS(=O)(=O)CCSc1nnc(-c2ccc([N+](=O)[O-])s2)s1 | > 32 | 32 (≈ 87.6 µM) | > 32 | > 32 | > 32 | > 32 | > 32 | > 32 | >50 | >50 | >50 | 18.2 | 24.9 | 31.9 | 37.5 | 44.2 | 46.7 | 47.6 | 11.6 (≈ 31.7 µM) | – | – |
| CCSCCSc1nnc(-c2ccccc2[N+](=O)[O-])s1 | > 32 | 32 (≈ 97.7 µM) | > 32 | > 32 | > 32 | > 32 | > 32 | > 32 | 6 | 6 | 6 | – | – | – | – | – | – | – | – | – | – |
| CCS(=O)(=O)CCSc1nnc(-c2ccccc2[N+](=O)[O-])s1 | > 32 | 32 (≈ 89 µM) | > 32 | > 32 | > 32 | > 32 | > 32 | > 32 | 6 | 9 | 15 | – | – | – | – | – | – | – | – | 13 | – |
| CC1(C)S[C@@H]2[C@H](NC(=O)[C@H](N)c3ccc(O)cc3)C(=O)N2[C@H]1C(=O)O [AMOXICILLIN] | – | – | – | – | – | – | – | – | – | – | – | – | 24.5 | – | – | – | – | – | – | – | – |
| Cc1ncc([N+](=O)[O-])n1CCO [METRONIDAZOLE] | – | – | – | – | – | – | – | – | 18 | 23 | 27 | 6 | 6 | 7.5 | 8.75 | 16.3 | 18.4 | 20.7 | – | 14 | Activity (Helicobacter pylori [14]): 11 mm; Activity (Helicobacter pylori [15]): 12 mm |
